# Assay results collected from several papers.
# TYK2 JH2: Non-receptor tyrosine-protein kinase TYK2, JH2 (TYK2, Homo sapiens, UniProt P29597)
# TYK2 JH1: Non-receptor tyrosine-protein kinase TYK2, JH1 (TYK2, Homo sapiens, UniProt P29597)
# TYK2: Non-receptor tyrosine-protein kinase TYK2 (TYK2, Homo sapiens, UniProt P29597)
Structure (SMILES),target,test,conditions,remaining binding [%]
COc1cnc(Nc2cccc(S(N)(=O)=O)c2)nc1N1CCN(c2ccccc2)CC1,TYK2 JH2,"binding, competition with immobilised ligand",1 µM,85
CN(C)c1ncnc(-c2ccc3nc(Nc4cc(CN5CCN(C(=O)CC(F)(F)F)CC5)ccn4)[nH]c3c2)c1Cl,TYK2 JH2,"cell-free assay, competition with immobilised ligand",1 µM,77
O=C(c1ccc(Nc2ncc(Cl)c(-c3ccc(Cl)s3)n2)cc1)N1CCC(N2CCCC2)CC1,TYK2 JH1,"binding, competition with immobilised ligand",1 µM,25
CC(C)(C)c1ccc(-c2nc(CBr)nn2-c2cccc(O)c2)cc1,TYK2,"cell-free assay, competition with immobilised ligand",10 µM,62
COc1cccc(CNC(=O)c2nc3scc(COCc4ccc(C(=O)O)cc4)c3c(=O)[nH]2)c1,TYK2 JH2,"cell-free assay, competition with immobilised ligand",1 µM,79.8
O=C(NCC1CCOCC1)c1n[nH]cc1NC(=O)c1c(F)cccc1F,TYK2 JH1,"binding, competition with immobilised ligand",1 µM,91
COc1ccnn2ncc(-c3ccnc(N(C)C)n3)c12,TYK2 JH1,"cell-free assay, competition with immobilised ligand",1 µM,81
Cc1cnc(Nc2ccc(C(=O)N3CCC(N4CCCC4)CC3)cc2)nc1-c1cc2ccccc2s1,TYK2 JH2,"binding, competition with immobilised ligand",1 µM,0
CNC(=O)[C@@H]1CC[C@@H](n2c(-c3ccc4cnccc4c3)nc3ccc(C(=O)NCc4cccc(C(N)=O)c4)cc32)C1,TYK2 JH1,"binding, competition with immobilised ligand",1 µM,99
Cc1c[nH]c2nccc(Oc3c(F)cc(Nc4cc(Cl)nc(N)n4)cc3F)c12,TYK2 JH2,"cell-free assay, competition with immobilised ligand",0.1 µM,89
N#Cc1ccccc1CSc1nnc2c(n1)[nH]c1ccccc12,TYK2 JH1,"binding, competition with immobilised ligand",10 µM,96
Nc1ncc2c(n1)-c1c([nH]c3ccc(C#CC4CC4)cc13)CCCC2,TYK2 JH2,"binding, competition with immobilised ligand",1 µM,73
CCN1CCN(Cc2ccc(C(=O)Nc3ccc(C)c(Oc4ccc5c(c4)CC(=O)N5)c3)cc2C(F)(F)F)CC1,TYK2 JH2,"binding, competition with immobilised ligand",1 µM,100
O=C(c1ccc(Nc2nccc(-c3cc4ccccc4s3)n2)cc1)N1CCC(N2CCCC2)CC1,TYK2 JH2,"binding, competition with immobilised ligand",1 µM,0.1
CCc1ccccc1C(=O)Nc1n[nH]c2c(C)c(F)c(C3C(C#N)=C(C)N(C)C(C)=C3C#N)cc12,TYK2 JH1,"cell-free assay, competition with immobilised ligand",1 µM,100
O=C(Nc1c[nH]nc1C(=O)NC1CCNCC1)c1cc(F)cc(F)c1,TYK2 JH2,"binding, competition with immobilised ligand",1 µM,100
CC(=O)N1CCC(c2ccc(C(=O)NC3=NCCN3)cc2C(F)(F)F)CC1,TYK2 JH2,"cell-free assay, competition with immobilised ligand",1 µM,100
CN(C)c1nccc(-c2cnn3ncccc23)n1,TYK2,binding,1 µM,100
COc1ncc2cc3ccccc3nc2c1C#N,TYK2 JH1,"cell-free assay, competition with immobilised ligand",5 µM,69
c1cnn2ncc(-c3ccnc(N4CCC45COC5)n3)c2c1,TYK2,binding,1 µM,66
Cc1nc(C2CCN(C(=O)c3ccc(OC(F)(F)F)cc3N)CC2)c2ncc(N3CCN(C)CC3)cc2n1,TYK2 JH2,"cell-free assay, competition with immobilised ligand",1 µM,88
O=C(c1ccc(Nc2ncc(Cl)c(-c3cc4ccccc4s3)n2)cc1)N1CCC(N2CCCC2)CC1,TYK2 JH2,"binding, competition with immobilised ligand",1 µM,0.1
C[C@@H]1CN(c2ccc3ncc(-c4ccc5[nH]nc(C6CC6)c5c4)n3n2)C[C@H](C)O1,TYK2,"binding, competition with immobilised ligand",0.5 µM,100
C[C@@H]1CCN(c2nccc(-c3cnn4ncccc34)n2)C1,TYK2,binding,1 µM,66
O=C(N[C@H]1CCCCC/C=C\C2C[C@@]2(C(=O)O)NC(=O)[C@@H]2C[C@@H](Oc3ccncc3)CN2C1=O)OC1CCCC1 (stereo partly shown),TYK2 JH1,"binding, competition with immobilised ligand",1 µM,98
CN1CCN(c2ccc(Nc3nccc(-c4cccc([N+](=O)[O-])c4)n3)cc2C(F)(F)F)CC1,TYK2,binding,10 µM,0
CN(C)c1nccc(-c2cnc3ncccn23)n1,TYK2,binding,1 µM,82
CC(=O)Nc1c(C(C)=O)c(=O)n(C)c2nc(-c3ccc(Cl)cc3Cl)c(-c3ccc(Cl)cc3)cc12,TYK2 JH2,"cell-free assay, competition with immobilised ligand",1 µM,100
O=C(NCCCN1CCOCC1)c1ccc(Nc2ncc(Cl)c(-c3ccc(Cl)s3)n2)cc1,TYK2 JH1,"binding, competition with immobilised ligand",1 µM,26
CN(C)c1ncc(F)c(-c2cnn3ncccc23)n1,TYK2,binding,1 µM,70
O=C(NCCCN1CCOCC1)c1ccc(Nc2nccc(-c3cc4ccccc4s3)n2)cc1,TYK2 JH2,"binding, competition with immobilised ligand",1 µM,0
COc1cnc(Nc2cccc(S(N)(=O)=O)c2)nc1N1CCN(c2ccccc2)C(=O)C1,TYK2 JH1,"binding, competition with immobilised ligand",1 µM,39
N[C@@H]1CCN(c2nccc(-c3cnn4ncccc34)n2)C1,TYK2 JH1,"cell-free assay, competition with immobilised ligand",1 µM,100
c1cncc(-c2cccc(Nc3nccc(NC4CCCCC4)n3)c2)c1,TYK2 JH2,"binding, competition with immobilised ligand",10 µM,3.8
